Assay outcomes (PubChem)
UPR XBP1 act – adaptive UPR (XBP1) activation. CHO-XBP1 luciferase reporter, IRE1-XBP1 UPR activation, luminescence; percent of tunicamycin response, DMSO as zero. activation, % at 20 µM. 0.33% of 330,000 active. AID 463104;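 active = versus positive control, 20 µM dose yields 30% or more activation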;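 note: 100% = tunicamycin at 10 µg/mL and 0% = DMSO only wells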
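Material – CHO cell line with stable XBP1 luciferase reporter · Buffer or medium – F12 plus 10% FBS · Compound – single point, 20 µM final compound, 1% DMSO · Schedule – 16-18 h cell attachment at 37 °C, then 6 h compound exposure · Signal – Steady-Glo luminescence read · Benchmarks – high control tunicamycin 10 µg/mL final, low control DMSO vehicle only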
CSC inhib – cancer stem cell inhibition | cancer stem cell-like cells viability, luminescence | inhibition, % at 7.5 µM | 1.1% of 300,000 active | AID 2717; in the data active = inhibition above about 75%; tested in HMLE shEcad cells
Mdm2-MdmX inh – inhibitors of human Mdm2/MdmX interaction. O15151+Q00987. SaOS-2 split-luciferase Mdm2/MdmX complementation, luminescence. inhibition, % at 8 µM. 3% of 330,000 active. AID 485346;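 active = inhibition of at least 50% at 8 µM in the primary screen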
Beta cell apopt – blocks beta cell apoptosis | INS-1E cytokine-induced death, ATP luminescence, 48 h; percent of positive-control rescue, neutral wells zero | protection from apoptosis, % (concentration not given with the values) | 0.8% of 300,000 active;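 active = Every replicate reaches about 75%, or at least half do and their mean reaches it too, limit read from the data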;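 note: 0% = cytokine-treated negative control wells and 100% = positive control rescue; higher means more ATP so stronger rescue from cytokine killing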
CHOP UPR activ – activators of apoptotic arm of unfolded protein response (CHOP) | CHO-CHOP luciferase reporter, UPR activation, luminescence; percent of tunicamycin response over DMSO baseline | activation, % at 10 µM | 0.34% of 330,000 active;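 active = at 10 µM dose, activation of 40% or more, normalized to positive control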;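 note: 100% = tunicamycin at 10 µg/mL and 0% = DMSO alone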
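Material: CHO-CHOP cells, stable luciferase reporter of PERK-eIF2a-CHOP signalling; quantity: 500 reporter cells seeded per well; buffer or medium: F12 medium containing 10% fetal bovine serum; compound: one dose, 10 µM in 0.5% DMSO; incubation: 6 h compound treatment, 37 °C; measured by: Steady-Glo luciferase luminescence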
SKKanGAS inh – inhibitors of SKKanGAS S. pyogenes growth in kanamycin (SK-promoter or general growth effect) | AID 1662 | inhibition, % at 7.5 µM | 1.3% of 300,000 active | BacTiter-Glo, 6 h;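 active = mean replicate score, as percent of positive control median, at least 50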;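 note: strain carries kanamycin resistance gene driven by streptokinase promoter and grows in 40 µg/ml kanamycin; loss of luminescence reflects streptokinase promoter inhibition or plain growth inhibition; 0% = median of DMSO wells and 100% = positive control at its reference dose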
Mdm2 MdmX conf – confirmation of human Mdm2/MdmX interaction inhibitors; Mdm2-MdmX binding, luminescent assay; shares compounds with Mdm2-MdmX inh; inhibition, % at 8 µM; 55% of 10,000 active; in the data active = inhibition above about 40%
Full FLuc ctr – full-length luciferase inhibition in Mdm2/MdmX counter-screen | SaOS-2 full-length luciferase counterscreen, luminescence | shares compounds with Mdm2-MdmX inh | inhibition, % at 8 µM | 77% of 6,200 active;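 active = mean inhibition at 8 µM reaching about 37%, which flags the compound as non-specific, limit read from the data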;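 note: p53-null SaOS-2 cells with luciferase driven by a doxycycline-inducible promoter; compound on cells about two nights before reading with doxycycline added after day one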
Starred values were filed as active, the others as inactive; . = no result given. Compounds with a hit are over-represented: about 4.8% of the library has one in this group of screens.

SMILES | UPR XBP1 act | CSC inhib | Mdm2-MdmX inh | Beta cell apopt | CHOP UPR activ | SKKanGAS inh | Mdm2 MdmX conf | others
CCOc1ccc(C(=O)OCC(=O)N2CC(C)OC(C)C2)cc1OCC (stereo unspecified) | -4 | -5 | -3 | -6 | 0 | -1 | .
COc1cccc(/C(O)=C/c2nc3ccc(C(=O)NCCc4cccc(C)c4)cc3[nH]c2=O)c1 | 0 | 16 | 65* | 10 | 2 | 32 | 2
Cc1ccc(CSc2nnc(-c3ccc(NS(=O)(=O)c4ccccc4)cc3)o2)cc1 | -4 | 49 | 11 | 3 | 2 | 14 | .
COc1ccccc1CNC(=O)CN(C)S(=O)(=O)c1ccc2c(c1)n(C)c(=O)c(=O)n2C | -1 | -19 | 33 | -7 | 0 | -9 | .
COc1ccc(/C=C2/SC(=S)N(CCC(=O)O)C2=O)cc1 | -3 | 9 | 25 | 0 | -7 | -9 | .
Nc1ncc([N+](=O)[O-])c(N2CCCCCC2)n1 | -5 | -5 | 75* | -26 | -1 | 1 | 73* | Full FLuc ctr=49*
Cc1ccccc1OCC(=O)NNC(=O)c1ccoc1C | 2 | -9 | -18 | -1 | -1 | . | .
CCOc1ccccc1NC(=O)c1nc(S(=O)(=O)Cc2cccc(C)c2)ncc1Cl | -10 | 91* | 100* | 96* | -10 | 73* | 76* | Full FLuc ctr=55*
C[C@@]12C(=O)Nc3cc(Cl)ccc3C(=O)N1[C@H]1c3cc(Br)ccc3OC[C@@H]1[C@@H]2c1ccccc1 | 8 | -4 | 67* | 23 | 1 | . | 72* | Full FLuc ctr=31
O=C(N/N=C/c1ccco1)c1cc(-c2ccccc2)nc2ccccc12 | -4 | 12 | 1 | 3 | -1 | 0 | .
Cc1cccc(/C=C/C(=O)c2ccc(NC3=NCCCS3)cc2)c1 | 1 | 43 | 86* | 9 | 7 | . | 58* | Full FLuc ctr=57*
CN1/C(=C\C(=O)Nc2ccc(F)cc2)C(C)(C)c2ccccc21 | 3 | 33 | 20 | 15 | 6 | 7 | .
COc1cccc(-c2nnc(NC(=O)c3ccccc3Br)o2)c1 | 0 | 17 | 8 | -6 | 2 | 38 | .
COc1c(CC=C(C)C)c(O)cc2oc(=O)c3c4ccc(O)cc4oc3c12 | 8 | -2 | 2 | -6 | 7 | 13 | .
COc1ccc2[nH]c3c(c2c1)CCN1C(=O)C(CC(=O)NCc2cccc(C(F)(F)F)c2)C[C@H](C(=O)N2CCCCC2)[C@@]31CCc1ccccc1 (stereo partly specified) | 3 | . | 38 | . | 12 | . | .
C/C(=N\O)c1cc(Cl)ccc1O | -1 | -11 | -8 | -1 | 7 | 1 | .
Cc1ccc(/C=C/C(=O)c2ccccc(=O)c2O)c(C)c1 | 2 | 2 | 67* | 70 | 5 | 58* | 61* | Full FLuc ctr=19
COCCNC(=O)c1cc2c(-c3ccccc3F)nn(C)c2s1 | 2 | -2 | 15 | 3 | -2 | -10 | .
O=[N+]([O-])c1cccc(/C=N/Nc2cc(Cl)nc(-c3ccccc3)n2)c1 | 4 | 0 | 66* | 14 | 3 | 39 | 10
COc1ccc(CCNc2cc(C)nc3c(-c4ccccc4)cnn23)cc1OC | -3 | . | 68* | . | 7 | 30 | 32
Cc1ccc(Sc2nnc(Cc3ccccc3)c3ccccc23)cc1 | -4 | 31 | 53* | -6 | 1 | 17 | 24
CCOC(=O)c1ccc(NC(=S)Nc2cccc(C)n2)cc1 | 3 | 3 | 14 | 7 | 2 | -9 | .
CCN(CC)CCNC(=O)c1cc(S(=O)(=O)N2CCc3ccccc32)cn1C | 2 | -4 | 25 | -7 | -1 | -1 | .
CCOc1ccccc1Nc1nnc(SC(C)C(=O)Nc2nc(-c3ccccc3)cs2)s1 (stereo unspecified) | -1 | 24 | 86* | 5 | 0 | 1 | 79* | Full FLuc ctr=35
Cc1ccc(NC(=O)COC(=O)CCC2CCCC2)c(Br)c1 | 2 | . | -19 | -6 | -1 | . | .
SMILES | UPR XBP1 act | CSC inhib | Mdm2-MdmX inh | Beta cell apopt | CHOP UPR activ | SKKanGAS inh | Mdm2 MdmX conf | others
CCCc1cc(-c2ccc(O)c(OCC)c2)c(C#N)c(N)n1 | 5 | -6 | 8 | 8 | -2 | 4 | .
O=C(/C=C/c1ccccc1)c1ccc2c(c1)OCCCCO2 | -4 | 0 | -169 | 4 | -1 | -4 | .
COc1ccc(-c2sc3cc(OC)c(OC)cc3c2C#CC(C)(C)O)cc1 | 9 | 17 | 46 | 3 | 3 | . | .
CN(C)C(=O)CCc1ccc2c3c([nH]c2c1)[C@]1(CCc2ccccc2)[C@@H](C(=O)N2CCCCC2)C[C@H](CC(=O)NC(C)(C)C)C(=O)N1CC3 | 2 | . | -14 | . | 3 | . | .
COc1cc(C2C(C#N)=C(N)Oc3cc(O)ccc32)cc(OC)c1OC (stereo unspecified) | 11 | 61 | 65* | -8 | 2 | -8 | 67* | Full FLuc ctr=67*
COc1ccc(NC(=O)c2ccccc2NC(=O)CN2CCCCCC2)cc1 | 1 | . | 8 | -4 | 3 | . | .
COc1ccccc1N1CCN(C(=O)c2sc3nc(C)nc(N4CCN(c5ccccn5)CC4)c3c2C)CC1 | 2 | 14 | 76* | -3 | 14 | 27 | 71* | Full FLuc ctr=38*
Cc1ccc(C(C)C)c(OCC(=O)NN=C2CCCC(=O)C2)c1 | 2 | 8 | 0 | -6 | -1 | . | .
COc1ccc(CNC(=O)c2nc(S(=O)(=O)Cc3ccccc3)ncc2Cl)cc1 | -8 | -8 | 77* | 15 | 164* | -5 | 94* | Full FLuc ctr=1
CCCN1Cc2cccc(C(=O)NCCc3ccccc3)c2C1=O | 2 | -5 | -9 | -2 | 2 | -2 | .
O=C(Nc1cccc(-c2cnc3ccccc3n2)c1)c1ccccc1 | 2 | -6 | 57* | 12 | 4 | -9 | -34
O=C(COc1ccc(Cl)cc1Cl)N1CCCN(C(=O)COc2ccc(Cl)cc2Cl)CC1 | -2 | 38 | 59* | 17 | 0 | 30 | 21
COc1ccc(C(=O)N2CCOC2CNC(=O)C(=O)NCCc2ccccc2OC)cc1 (stereo unspecified) | -3 | -1 | 15 | 2 | -2 | 0 | .
CCc1ccc(/C=N/NC(=O)c2cc(C3CC3)nc3ccc(Br)cc23)s1 | 5 | -9 | 63* | 32 | -1 | 27 | 55* | Full FLuc ctr=54*
O=C(NCC1CCCO1)c1ccc2c(=O)n(Cc3ccc(Cl)cc3)c(=S)[nH]c2c1 (stereo unspecified) | 0 | -8 | 56* | 2 | 2 | 9 | 31
